From ChEMBL document CHEMBL5724801, “EUbOPEN Chemogenomics Library - Multiplex” (2024)
“And” between values parts separate entries of the source, which are not always exact repeats. Equal values may be shown once.

System: U2OS
Test: Multiplex assay against U2OS
Format: toxicity, cell-based
Details: human
How it was run: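 Imaging took place on a CQ1 microscope at 37°C and 5% CO2 once compound had been added to live cells stained at seeding with Hoechst33342, BioTracker Green Microtubule Cytoskeleton Dye, MitoTracker Red and Annexin V Alexa Fluor 680. CellPathfinder machine-learning gating classed cells as Hoechst high-intensity objects or normal cells, classed normal cells as having healthy, pyknosed or fragmented nuclei, and classed pyknosed cells as mitotic or apoptotic. Tubulin, mitochondrial-mass and membrane-permeability phenotypes are per cents of the healthy-nucleus cells.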

[1] = 12 h, 1 µM, compound concentration 1 uM
[2] = 12 h, 10 µM, compound concentration 10 uM
[3] = 24 h, 1 µM, compound concentration 1 uM
[4] = 24 h, 10 µM, compound concentration 10 uM
[5] = 48 h, 1 µM, compound concentration 1 uM
[6] = 48 h, 10 µM, compound concentration 10 uM

CC(C)C[C@H](CO)Nc1nc(S[C@@H](C)c2ccccc2)nc2nc(N)sc12 [AZD-8797]
Population Apoptotic (%) [1]: 83% and 100% | Population Fragmented Nuclei (%) [1]: 20% and 12% | Population Healthy Nuclei (%) [1]: 65% and 82% | Population Hoechst High Intensity Objects (%) [1]: 3% and 0% | Population Membrane Permeable-Phenotype (%) [1]: 5% | Population Mitochondria Different-Phenotype (%) [1]: 1% and 5% | Population Mitotic Cells (%) [1]: 16% and 0% | Population Normal (%) [1]: 96% and 100% | Population Pyknosed Nuclei (%) [1]: 14% and 5% | Population Tubulin-Different-Phenotype (%) [1]: 2% and 3% | Total Cell Count [1]: 177 and 95 | Population Apoptotic (%) [2]: 63% and 78% | Population Fragmented Nuclei (%) [2]: 21% and 9% | Population Healthy Nuclei (%) [2]: 56% and 79% | Population Hoechst High Intensity Objects (%) [2]: 4% and 2% | Population Membrane Permeable-Phenotype (%) [2]: 30% and 10% | Population Mitochondria Different-Phenotype (%) [2]: 12% and 16% | Population Mitotic Cells (%) [2]: 36% and 21% | Population Normal (%) [2]: 95% and 97% | Population Pyknosed Nuclei (%) [2]: 22% and 10% | Total Cell Count [2]: 222 and 135 | Population Apoptotic (%) [3]: 81% and 83% | Population Fragmented Nuclei (%) [3]: 20% and 17% | Population Healthy Nuclei (%) [3]: 68% and 77% | Population Hoechst High Intensity Objects (%) [3]: 1% and 0% | Population Membrane Permeable-Phenotype (%) [3]: 2% and 4% | Population Mitochondria Different-Phenotype (%) [3]: 0% and 2% | Population Mitotic Cells (%) [3]: 18% and 16% | Population Normal (%) [3]: 98% and 100% | Population Pyknosed Nuclei (%) [3]: 10% and 4% | Population Tubulin-Different-Phenotype (%) [3]: 2% and 3% | Total Cell Count [3]: 219 and 121 | Population Apoptotic (%) [4]: 76% and 100% | Population Fragmented Nuclei (%) [4]: 20% and 7% | Population Healthy Nuclei (%) [4]: 58% and 86% | Population Hoechst High Intensity Objects (%) [4]: 3% and 1% | Population Membrane Permeable-Phenotype (%) [4]: 22% and 9% | Population Mitochondria Different-Phenotype (%) [4]: 12% | Population Mitotic Cells (%) [4]: 24% and 0% | Population Normal (%) [4]: 96% and 98% | Population Tubulin-Different-Phenotype (%) [4]: 13% and 6% | Total Cell Count [4]: 245 and 156 | Population Apoptotic (%) [5]: 94% and 100% | Population Fragmented Nuclei (%) [5]: 18% and 15% | Population Healthy Nuclei (%) [5]: 69% and 77% | Population Hoechst High Intensity Objects (%) [5]: 2% | Population Membrane Permeable-Phenotype (%) [5]: 6% and 2% | Population Mitochondria Different-Phenotype (%) [5]: 0% and 2% | Population Mitotic Cells (%) [5]: 5% and 0% | Population Normal (%) [5]: 97% | Population Pyknosed Nuclei (%) [5]: 11% and 6% | Population Tubulin-Different-Phenotype (%) [5]: 2% | Total Cell Count [5]: 352 and 181 | Population Apoptotic (%) [6]: 90% and 96% | Population Fragmented Nuclei (%) [6]: 26% and 12% | Population Healthy Nuclei (%) [6]: 54% and 74% | Population Hoechst High Intensity Objects (%) [6]: 4% and 3% | Population Membrane Permeable-Phenotype (%) [6]: 20% and 11% | Population Mitochondria Different-Phenotype (%) [6]: 10% and 5% | Population Mitotic Cells (%) [6]: 9% and 3% | Population Normal (%) [6]: 95% and 96% | Population Pyknosed Nuclei (%) [6]: 19% and 12% | Population Tubulin-Different-Phenotype (%) [6]: 14% and 4% | Total Cell Count [6]: 296 and 218
